Hits are enriched below; roughly 2.5% of the tested compounds scored in any of these assays.
NadD inh = inhibitors of Staphylococcus aureus NadD; purified NadD enzyme, colorimetric absorbance read-out; inhibition, % at 20 µM; AID 602399; 0.78% of 360,000 active; in the data active = inhibition above about 26%
B2AR ag = human beta-2 adrenergic receptor agonism by FAP | Am2.2-beta2AR cells, FAP receptor internalization, flow cytometry | response, % (test concentration not listed) | 0.43% of 340,000 active;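 active = response above a set limit, near 3 SD of response in nonfluorescent compounds, cut at about 42% in these data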
Target sequence (P07550 whole entry, looked up): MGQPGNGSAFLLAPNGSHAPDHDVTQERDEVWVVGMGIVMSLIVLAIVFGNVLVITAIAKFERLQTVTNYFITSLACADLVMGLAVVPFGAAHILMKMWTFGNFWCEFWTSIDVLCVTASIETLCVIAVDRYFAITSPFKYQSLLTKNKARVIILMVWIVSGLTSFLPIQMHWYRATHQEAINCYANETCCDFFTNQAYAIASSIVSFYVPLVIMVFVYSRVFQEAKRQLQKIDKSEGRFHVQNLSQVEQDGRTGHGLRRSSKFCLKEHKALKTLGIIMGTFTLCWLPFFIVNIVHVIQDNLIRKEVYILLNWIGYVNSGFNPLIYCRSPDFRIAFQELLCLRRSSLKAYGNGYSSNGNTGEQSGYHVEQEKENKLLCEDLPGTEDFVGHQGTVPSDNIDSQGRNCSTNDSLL
GRK2 inh = blocks RNA aptamer binding to human GRK2. P25098. bead flow cytometry, FAM-aptamer displacement from GRK2. inhibition of aptamer binding, % at 10 µM. 0.59% of 330,000 active. AID 488847;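 active = inhibition of aptamer binding above 40%, roughly 3 SD of noise, on plates passing a quality check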;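 note: median bead fluorescence of bound FAM aptamer so fluorescent compounds give negative values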
SENP1 inh = SENP1 (human) catalytic domain inhibition; Q9P0U3; AID 624204; recombinant SENP1 catalytic domain, CyPet-SUMO1-YPet FRET cleavage; inhibition, % at 10 µM; 0.21% of 360,000 active;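 active = inhibition at least 30% at 10 µM, raw YFP signal under a set limit, fluorescence ratio 0.5 to 1.5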;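 note: 0% = enzyme with DMSO and 100% = no enzyme wells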
Target sequence (Q9P0U3 419-644 limits assumed): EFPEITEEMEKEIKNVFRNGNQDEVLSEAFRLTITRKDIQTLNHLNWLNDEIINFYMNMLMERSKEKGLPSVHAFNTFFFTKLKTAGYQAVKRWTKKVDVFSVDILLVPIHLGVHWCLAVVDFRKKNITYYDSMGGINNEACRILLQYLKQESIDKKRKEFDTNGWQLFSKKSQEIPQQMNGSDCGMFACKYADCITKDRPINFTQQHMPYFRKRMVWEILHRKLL
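Assay system: hSENP1 catalytic domain, recombinant. Amount: SENP1 enzyme, 20 pM final. Schedule: 50 min reaction, RT, dark. Technique: FRET, CFP and YFP emission. Control set: no-enzyme wells low, DMSO-plus-enzyme wells high control.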
ABHD5 PLIN5 PPI = ABHD5-PLIN5 protein interaction inhibition; inhibition, % at 4 µM; Q00G26+Q8WTS1; 0.78% of 360,000 active; Split G. princeps luciferase complementation, luminescence, 4 h; AID 602281;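 active = inhibition above the mean inhibition across every tested compound plus 3 SD, cut at about 22% in these data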;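 note: 0% = DMSO only wells and the 100% control is not disclosed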
ABHD5-PLIN5 conf = confirmation of human ABHD5-PLIN5 interaction inhibitors. shares compounds with ABHD5 PLIN5 PPI. biochemical ABHD5-PLIN5 interaction, luminescence. inhibition, % at 4 µM. 67% of 2,200 active; in the data active = inhibition above about 23%;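 note: 0% = DMSO vehicle wells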
HNF4 split-luc = counter-screen for ABHD5-PLIN5 inhibitors: HNF4 split-luciferase. AID 651674. HNF4 dimerization, luminescence, biochemical. 77% of 2,200 active. shares compounds with ABHD5 PLIN5 PPI. inhibition, % at 4 µM;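 active = mean inhibition across replicate wells exceeding the computed hit threshold, cut at about 13% in these data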;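 note: light from luciferase halves that rejoin when HNF4 fusion proteins dimerize; 0% = DMSO only wells and the 100% control is not given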
An asterisk follows results filed as active.

How did Cc1ccc(C)c(S(=O)(=O)N2CCN(c3nc(-c4cccnc4)nc4ccccc34)CC2)c1 do in these assays?
NadD inh: 14; B2AR ag: 6; GRK2 inh: 0; SENP1 inh: -3; ABHD5 PLIN5 PPI: 2

How did N#Cc1c(NCCCO)nc(-c2ccco2)c2c1CCCC2 do in these assays?
NadD inh: 1; B2AR ag: 12; GRK2 inh: 0; SENP1 inh: -30; ABHD5 PLIN5 PPI: 35*; ABHD5-PLIN5 conf: 15; HNF4 split-luc: 21*

How did CCOc1ccc(NCc2nc3ccccc3n2CCOc2ccccc2)cc1 do in these assays?
NadD inh: 12; B2AR ag: 1; GRK2 inh: 4; SENP1 inh: -3; ABHD5 PLIN5 PPI: 25*; ABHD5-PLIN5 conf: 8; HNF4 split-luc: 11

What do the screens show for `O=C(N=Nc1c(O)[nH]c2ccc(Br)cc12)c1ccco1`?
NadD inh: -1; SENP1 inh: 4; ABHD5 PLIN5 PPI: 2

Results for CCN1C(=O)[C@H]2[C@@H](c3ccc(C)cc3)N3C(=O)N(c4ccc(OC)cc4)C(=O)[C@@]3(C)[C@H]2C1=O ?
NadD inh: -5; B2AR ag: -1; GRK2 inh: 3; SENP1 inh: 2; ABHD5 PLIN5 PPI: 1

Results for O=S(=O)(/C(=C/c1ccc(C(F)(F)F)cc1)c1nc2ccccc2[nH]1)c1ccccc1 ?
NadD inh: 0; B2AR ag: 22; GRK2 inh: 1; SENP1 inh: -2; ABHD5 PLIN5 PPI: 70*; ABHD5-PLIN5 conf: 104*; HNF4 split-luc: 103*

Results for O=C(/C=C/c1cccc2ccccc12)c1ccncc1 ?
NadD inh: 20; B2AR ag: 20; GRK2 inh: 2; SENP1 inh: -25; ABHD5 PLIN5 PPI: 65*; ABHD5-PLIN5 conf: 96*; HNF4 split-luc: 96*

Results for COc1cc(CNCc2ccccn2)ccc1OCc1ccc(Cl)cc1Cl ?
NadD inh: 2; B2AR ag: 29; GRK2 inh: 0; SENP1 inh: 2; ABHD5 PLIN5 PPI: 25*; ABHD5-PLIN5 conf: 7; HNF4 split-luc: 7

Results for O=C(N[C@@H](Cc1ccccc1)C(=O)CCl)OCc1ccccc1 ?
NadD inh: 1; B2AR ag: 47*; GRK2 inh: 1; SENP1 inh: 0; ABHD5 PLIN5 PPI: 65*; ABHD5-PLIN5 conf: 96*; HNF4 split-luc: 106*

Results for COc1nc(NC(C)C)nc(N(C#N)CN2C(=O)c3ccccc3S2(=O)=O)n1 ?
NadD inh: -1; B2AR ag: 9; GRK2 inh: 0; SENP1 inh: 4; ABHD5 PLIN5 PPI: 26*; ABHD5-PLIN5 conf: 29*; HNF4 split-luc: 26*

How did Cc1ccccc1C(=O)Nc1ccc(S(=O)(=O)Nc2onc(C)c2C)cc1 do in these assays?
NadD inh: -1; B2AR ag: -1; GRK2 inh: 2; SENP1 inh: 2; ABHD5 PLIN5 PPI: -1

What do the screens show for `Cc1coc2cc3oc(=O)c(CC(=O)N[C@@H](CC(C)C)C(=O)O)c(C)c3cc12`?
NadD inh: -5; B2AR ag: -8; GRK2 inh: 0; SENP1 inh: -7; ABHD5 PLIN5 PPI: -6

Results for CN(C)C(=O)c1cc(C(=O)Cc2ccccc2)c[nH]1 ?
NadD inh: 0; B2AR ag: -15; GRK2 inh: 0; SENP1 inh: 10; ABHD5 PLIN5 PPI: -3

Results for O=C(CC(Nc1ccccc1)c1ccc(F)cc1)c1ccccc1 (stereo not drawn) ?
NadD inh: -3; B2AR ag: 4; GRK2 inh: 3; SENP1 inh: 0; ABHD5 PLIN5 PPI: -4

Results for CCOC(=O)C1(C(=O)OCC)COC(=O)C1CN1Cc2cc3ccccc3nc2C1 (stereo not drawn) ?
NadD inh: 2; SENP1 inh: -15; ABHD5 PLIN5 PPI: 46*; ABHD5-PLIN5 conf: 29*; HNF4 split-luc: 89*

Results for C=CCN(CC=C)Cc1c(O)ccc2c1oc(=O)c1ccccc12 ?
NadD inh: 10; B2AR ag: -7; GRK2 inh: 0; SENP1 inh: 0; ABHD5 PLIN5 PPI: 68*; ABHD5-PLIN5 conf: 14; HNF4 split-luc: 17*

How did CC(=O)Nc1ccc(S(=O)(=O)Nc2ccc(S(=O)(=O)N3CCCC3)cc2)cc1 do in these assays?
NadD inh: -3; B2AR ag: 2; GRK2 inh: 2; SENP1 inh: 0; ABHD5 PLIN5 PPI: 2

How did C[C@H](O)[C@@H]1C(=O)N2CCc3c([nH]c4ccccc34)[C@@H]2C[C@@H]1N(C)C(=O)NC1CCCCC1 do in these assays?
NadD inh: 4; SENP1 inh: -33; ABHD5 PLIN5 PPI: -5

Results for Cc1cc(C)nc(Sc2ccc([N+](=O)[O-])cc2[N+](=O)[O-])n1 ?
NadD inh: -2; B2AR ag: -4; GRK2 inh: 0; SENP1 inh: 4; ABHD5 PLIN5 PPI: -2

How did Cn1c(NCCN2CCCCC2)cc(=O)n(C)c1=O do in these assays?
NadD inh: 2; B2AR ag: -3; GRK2 inh: 0; SENP1 inh: -3; ABHD5 PLIN5 PPI: 28*; ABHD5-PLIN5 conf: -1; HNF4 split-luc: 3

What do the screens show for `COc1ccccc1NC(=O)C1CCCN(S(=O)(=O)c2ccc(-n3cnnn3)cc2)C1` (stereo not drawn)?
NadD inh: -4; B2AR ag: 0; GRK2 inh: 0; SENP1 inh: 2; ABHD5 PLIN5 PPI: -9

How did CCOCCCNC(=S)N1CCC(C(=O)c2ccc3c(c2)OCCO3)CC1 do in these assays?
NadD inh: -5; B2AR ag: -7; GRK2 inh: 0; SENP1 inh: 0; ABHD5 PLIN5 PPI: -6

How did CCC(=O)Nc1ccc(C2=Nn3c(nnc3C(C)C)SC2)cc1 do in these assays?
NadD inh: 7; B2AR ag: -7; GRK2 inh: 3; SENP1 inh: -12; ABHD5 PLIN5 PPI: -4

What do the screens show for `CCc1cccc2c(C(=O)CSc3nncn3-c3ccccc3OC)c[nH]c12`?
NadD inh: 5; B2AR ag: 12; GRK2 inh: 0; SENP1 inh: -1; ABHD5 PLIN5 PPI: 24*; ABHD5-PLIN5 conf: 8; HNF4 split-luc: 0

Results for Cn1c(CCN2CCCC2)nc2cc(NS(=O)(=O)c3ccc(Cl)cc3)ccc21 ?
NadD inh: 22; B2AR ag: -1; GRK2 inh: 0; SENP1 inh: -9; ABHD5 PLIN5 PPI: 27*; ABHD5-PLIN5 conf: 18; HNF4 split-luc: 16*
